Test results as given in publication PMC4183726 (Journal of biomolecular screening, 2014).
Where a name gives a salt, the structure may show the parent alone. Read-outs that look alike come from different tables or passages of the source.

What was measured:
MBD2-MBD [1] = biological target: T1, MBD2-MBD (Homo sapiens, UniProt Q9UBB5); assay: TR-FRET dose-response; type: binding; conditions: for dose-response for inhibition of MBD2-MBD binding to methylated DNA (in words): TR-FRET, dose range tested up to 20 µM
T1 sequence (Q9UBB5 145-213 limits assumed): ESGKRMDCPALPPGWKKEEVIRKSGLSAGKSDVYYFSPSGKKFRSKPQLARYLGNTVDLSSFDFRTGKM

SP-1 = SP-1 (Homo sapiens, UniProt P08047); assay: TR-FRET counter screen with transcription factor SP-1 binding to DNA; conditions: for inhibition of SP-1 binding to DNA (in words): TR-FRET counter screen, dose response
Sequence of SP-1 (P08047 whole entry): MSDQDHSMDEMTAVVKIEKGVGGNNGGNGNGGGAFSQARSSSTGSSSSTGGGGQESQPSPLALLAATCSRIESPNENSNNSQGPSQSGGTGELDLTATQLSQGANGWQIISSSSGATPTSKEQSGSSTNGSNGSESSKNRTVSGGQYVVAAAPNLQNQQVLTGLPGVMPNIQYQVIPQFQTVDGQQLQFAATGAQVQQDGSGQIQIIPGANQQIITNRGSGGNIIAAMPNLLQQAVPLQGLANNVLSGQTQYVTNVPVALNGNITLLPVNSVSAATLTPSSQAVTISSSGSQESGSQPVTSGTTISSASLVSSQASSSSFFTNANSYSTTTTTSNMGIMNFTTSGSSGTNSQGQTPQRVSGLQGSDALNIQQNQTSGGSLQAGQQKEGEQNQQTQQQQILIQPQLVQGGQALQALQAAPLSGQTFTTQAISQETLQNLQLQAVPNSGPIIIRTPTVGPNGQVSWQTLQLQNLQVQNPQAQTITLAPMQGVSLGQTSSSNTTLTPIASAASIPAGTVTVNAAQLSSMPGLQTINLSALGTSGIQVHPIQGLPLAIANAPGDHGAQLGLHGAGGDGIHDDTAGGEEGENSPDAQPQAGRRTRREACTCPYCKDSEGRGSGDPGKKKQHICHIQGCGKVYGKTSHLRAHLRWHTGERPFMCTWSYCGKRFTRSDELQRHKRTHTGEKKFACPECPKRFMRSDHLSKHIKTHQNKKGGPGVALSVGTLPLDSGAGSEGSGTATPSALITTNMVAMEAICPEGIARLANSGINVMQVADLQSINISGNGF

MBD2-MBD [2] = biological target: T1, MBD2-MBD; assay: TR-FRET binding curves of MBD2-MBD to methylated and unmethylated DNA; conditions: read-out: EC50 of MBD2-MBD binding to DNA; TR-FRET assay
Method in brief: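 His-tagged MBD2-MBD (25nM; E. coli-expressed, Ni-NTA and gel-filtration purified) in the FP binding buffer. FAM-labelled methylated or unmethylated hairpin oligo added as a dilution series, with 5 nM Tb-anti-His antibody. 1 h at 4°C with shaking. Ex 332 nm; emission 485 and 515 nm read after a 50 µsec delay over 400 µsec. No-protein 515/485 ratio subtracted; plotted against total DNA concentration and curve-fitted.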

MBD2-MBD [3] = biological target: T1, MBD2-MBD; conditions: read-out: EC50 of MBD2-MBD binding to DNA; FP assay
Method in brief: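 His-tagged MBD2-MBD expressed in E. coli BL21 DE3 and purified by Ni-NTA and gel filtration. Protein dilution series in 10 mM Tris-HCl pH 7.4, 125 mM NaCl, 4% glycerol, 1 mM MgCl2, 0.5 mM EDTA, 0.5 mM DTT, 0.2% Tween-20. Added 10nM FAM-labelled hairpin oligo (CpG-methylated or unmethylated; annealed at 95°C, then ice). 1 h at 4°C with shaking, quadruplicate. Ex 470/em 525 nm; anisotropy plotted against protein concentration and curve-fitted.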

MBD2-MBD [4] = biological target: MBD2-MBD (UniProt Q9UBB5 145-213); assay: fluorescence polarization
Sequence of MBD2-MBD (UniProt Q9UBB5 145-213) (Q9UBB5 145-213): as the sequence (Q9UBB5 145-213 limits assumed) above

| Molecule | IC50 (MBD2-MBD [1]) | dose-response for inhibition of MBD2-MBD binding to methylated DNA (in words) (MBD2-MBD [1]) | inhibition of SP-1 binding to DNA (in words) (SP-1) | further results |
| --- | --- | --- | --- | --- |
| CC(=O)[C@]1(O)Cc2c(O)c3c(c(O)c2[C@@H](O[C@H]2C[C@H](N)[C@H](O)[C@H](C)O2)C1)C(=O)c1ccccc1C3=O [Idarubicin] | 196 nM | showed a sigmoidal dose-response | prevented binding of SP1 to DNA with similar potency | IC50 (SP-1): 580 nM |
| unmethylated DNA: FAM-labeled hairpin oligonucleotide 5′-ATGCTCGTAGCACTTTTGTGCTACGAGCAT-3′ (unmethylated) (DNA, backbone not given here; FAM label, hairpin) | – | – | – | EC50 (SP-1; read-out: EC50 of SP-1 binding to DNA, TR-FRET assay, binding curve): 22 nM; EC50 (MBD2-MBD [2]): > 1000 nM; EC50 (MBD2-MBD [3]): > 1000 nM |
| CN(N=O)c1ccc(O)c(O)c1 [Me-3,4-dephostatin] | – | failed to show appreciable inhibition | – | – |
| N[C@H](C(=O)O)[C@H]1C[C@@H]1C(=O)O [(2S,1S,2S)-2-(carboxycyclopropyl)glycine] | – | failed to show appreciable inhibition | – | – |
| CN(N=O)c1cc(O)ccc1O [Dephostatin] | – | failed to show appreciable inhibition | – | – |
| CCN(CC)CCOCCOC(=O)C1(c2ccccc2)CCCC1 [Carbetapentane citrate] | – | failed to show appreciable inhibition | – | – |
| O=C(O)C1=CC(=C(c2ccc(O)c(C(=O)O)c2)c2ccc(O)c(C(=O)O)c2)C=CC1=O [Aurintricarboxylic acid] | 2.7 nM | showed a sigmoidal dose-response | prevented binding of SP1 to DNA with similar potency | – |
| NC(Cc1cc(O)c(O)cc1O)C(=O)O (racemic) [6-Hydroxy-DL-DOPA] | – | failed to show appreciable inhibition | – | – |
| O=C1c2c(O)ccc(O)c2C(=O)c2c(NCCNCCO)ccc(NCCNCCO)c21 [Mitoxantrone] | 94 nM | showed a sigmoidal dose-response | prevented binding of SP1 to DNA with similar potency | IC50 (SP-1): 314 nM |
| ATGCTCGTAGCACTTTTGTGCTACGAGCAT (structured_DNA, 5-methyl-C at C6 and C24 (printed Cme)) [methylated hairpin FAM] | – | – | – | apparent K (half saturation) (MBD2-MBD [4]): 42.7 nM |
